In ChEMBL document CHEMBL1833801, “Natural daucane sesquiterpenes with antiproliferative and proapoptotic activity against human tumor cells” (Bioorg Med Chem, 2011):
Active and inactive are the calls of the source. The rule behind the calls is not given here.

Tests used:
K562 = test: Cytotoxicity against human K562 cells after 72 hrs by MTT assay; format: functional, cell-based; conditions: K562, 72 h
Jurkat [1] = test: Cytotoxicity against human Jurkat cells after 72 hrs by MTT assay; format: functional, cell-based
HL-60 = test: Cytotoxicity against human HL60 cells after 72 hrs by MTT assay; format: functional, cell-based; conditions: HL-60, 72 h
A549 = test: Cytotoxicity against human A549 cells after 72 hrs by MTT assay; format: functional, cell-based; conditions: A549, 72 h
[2] = Cytotoxicity against human RS4:11 cells after 72 hrs by MTT assay; format: functional, cell-based; conditions: RS4-11, 72 h
HeLa = test: Cytotoxicity against human HeLa cells after 72 hrs by MTT assay; format: functional, cell-based
[3] = Cytotoxicity against human SEM cells after 72 hrs by MTT assay; format: functional, cell-based
Jurkat [4] = test: Induction of apoptosis in human Jurkat cells assessed as viable cells at 50 uM after 24 hrs by FITC-conjugated annexin V and propidium iodide staining-based flow cytometry relative to control; format: functional; conditions: read-out: Activity
Method in brief: (§1)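 Jurkat cells exposed for 24 and 48 h, over a range of 1.25–100 µM, then co-stained with Annexin-V-FITC and propidium iodide. Read by flow cytometry, excitation 488 nm, emission 525 and 585 nm. Quadrants scored as A+/PI− (early apoptotic) and A+/PI+ (late apoptotic), compared with untreated cells. Mean ± SEM of three independent experiments.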

Jurkat [5] = test: Induction of apoptosis in human Jurkat cells assessed as early apoptotic cells at 50 uM after 48 hrs by FITC-conjugated annexin V and propidium iodide staining-based flow cytometry relative to control; format: functional; method in brief: as §1
Jurkat [6] = test: Induction of apoptosis in human Jurkat cells assessed as late apoptotic cells at 50 uM after 24 hrs by FITC-conjugated annexin V and propidium iodide staining-based flow cytometry relative to control; format: functional; method in brief: as §1
Jurkat [7] = test: Induction of apoptosis in human Jurkat cells assessed as necrotic cells at 50 uM after 48 hrs by FITC-conjugated annexin V and propidium iodide staining-based flow cytometry relative to control; format: functional; method in brief: as §1
Jurkat [8] = test: Induction of apoptosis in human Jurkat cells assessed as late apoptotic cells at 50 uM after 48 hrs by FITC-conjugated annexin V and propidium iodide staining-based flow cytometry relative to control; format: functional; method in brief: as §1
Jurkat [9] = test: Induction of apoptosis in human Jurkat cells assessed as DNA fragmentation at 25 to 50 uM after 48 hrs by agarose gel electrophoresis; format: functional, cell-based
Method in brief: (§2)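 Genomic DNA taken from treated Jurkat cells by salting out after 48 h. 1 µg run on 1.5% agarose in TAE at 50 V for 6 h. Gel stained with ethidium bromide and imaged under UV light.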

Jurkat [10] = test: Cell cycle arrest in human Jurkat cells assessed as accumulation at G1 phase after 48 hrs using propidium iodide staining by flow cytometry; format: functional, cell-based
Method in brief: (§3)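 Exponentially growing Jurkat cells, 2.5×10^5, exposed to 1.25–100 µM for 48 h. Cells fixed in ice-cold 70% ethanol, lysed in buffer with RNase A and 0.1% Triton X-100, stained with propidium iodide. Cell-cycle phases read by flow cytometry. Mean ± SEM of three independent experiments; two-sided Student's t test against control.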

PBL [11] = test: Cytotoxicity against human PBL after 72 hrs by MTT assay; format: cell-based
Method in brief: (§4)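 PBL from healthy donors separated on a density gradient, washed, held at 1.0×10^6 cells/mL in RPMI-1640 with 10% FCS overnight. Non-adherent cells resuspended at 5×10^5 cells/mL. Stimulated cultures received 2.5 µg/mL PHA; resting cultures had none. Compound at several concentrations for 72 h, viability by MTT, IC50 taken. Mean ± SEM of three experiments.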

Jurkat [12] = test: Cytotoxicity against human Jurkat cells assessed as cell viability at 50 uM after 48 hrs by MTT assay in presence of 100 uM pan-caspase inhibitor z-VAD; format: functional
Method in brief: (§5)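 Jurkat cells exposed to compound for 48 h with or without 100 µM of the pan-caspase inhibitor z-VAD.fmk. Percent viability read by MTT. Mean ± SEM.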

Jurkat [13] = test: Induction of apoptosis in human Jurkat cells assessed as early apoptotic cells at 50 uM after 24 hrs by FITC-conjugated annexin V and propidium iodide staining-based flow cytometry relative to control; format: functional; method in brief: as §1
Jurkat [14] = test: Induction of apoptosis in human Jurkat cells assessed as viable cells at 50 uM after 48 hrs by FITC-conjugated annexin V and propidium iodide staining-based flow cytometry relative to control; format: functional; conditions: read-out: Activity; method in brief: as §1
Jurkat [15] = test: Cell cycle arrest in human Jurkat cells assessed as accumulation at G1 phase at 50 uM after 48 hrs using propidium iodide staining by flow cytometry; format: functional, cell-based; method in brief: as §3
PBL [16] = test: Cytotoxicity against PHA-stimulated human PBL after 72 hrs by MTT assay; format: cell-based; method in brief: as §4
Jurkat [17] = test: Induction of apoptosis in human Jurkat cells assessed as increase in late apoptotic cells after 24 hrs by FITC-conjugated annexin V and propidium iodide staining-based flow cytometry; format: functional, cell-based; method in brief: as §1
Jurkat [18] = test: Induction of apoptosis in human Jurkat cells assessed as necrotic cells at 50 uM after 24 hrs by FITC-conjugated annexin V and propidium iodide staining-based flow cytometry relative to control; format: functional; method in brief: as §1
Jurkat [19] = test: Cell cycle arrest in human Jurkat cells assessed as accumulation at G2/M phase after 48 hrs using propidium iodide staining by flow cytometry; format: functional, cell-based; method in brief: as §3
Jurkat [20] = test: Induction of apoptosis in human Jurkat cells assessed as increase in early apoptotic cells after 24 hrs by FITC-conjugated annexin V and propidium iodide staining-based flow cytometry; format: functional, cell-based; method in brief: as §1
Jurkat [21] = test: Cell cycle arrest in human Jurkat cells assessed as decrease in S phase phase after 48 hrs using propidium iodide staining by flow cytometry; format: functional, cell-based; method in brief: as §3
Jurkat [22] = test: Cell cycle arrest in human Jurkat cells assessed as decrease in G1 phase phase after 48 hrs using propidium iodide staining by flow cytometry; format: functional, cell-based; method in brief: as §3
Jurkat [23] = test: Cytotoxicity against human Jurkat cells assessed as cell viability at 25 uM after 48 hrs by MTT assay in presence of 100 uM pan-caspase inhibitor z-VAD; format: functional; method in brief: as §5
Jurkat [24] = test: Induction of apoptosis in human Jurkat cells assessed as increase in late apoptotic cells after 48 hrs by FITC-conjugated annexin V and propidium iodide staining-based flow cytometry; format: functional, cell-based; method in brief: as §1
Jurkat [25] = test: Induction of apoptosis in human Jurkat cells assessed as DNA fragmentation at 12.5 to 50 uM after 48 hrs by agarose gel electrophoresis; format: functional, cell-based; method in brief: as §2

SMILES | IC50 (K562) [µM] | IC50 (Jurkat [1]) [µM] | IC50 (HL-60) [µM] | IC50 (A549) [µM] | IC50 [2] [µM] | IC50 (HeLa) [µM] | IC50 [3] [µM] | also measured
C/C=C(\C)C(=O)O[C@H]1C[C@@]2(C)O[C@H]2[C@@H](OC(C)=O)[C@@]2(C)CC[C@@](O)(C(C)C)[C@H]12 | > 100 | > 100 | > 100 | > 100 | > 100 | > 100 | > 100 | 
COc1ccc(C(=O)O[C@H]2CC(C)=C[C@@H](O)[C@@]3(C)[C@@H](OC(C)=O)C[C@@](O)(C(C)C)[C@H]23)cc1 | 85.2 | 33.6 | 24 | > 100 | 70.4 | > 100 | > 100 | 
COc1ccc(C(=O)O[C@H]2CC(C)=C[C@@H](OC(C)=O)[C@@]3(C)[C@@H](OC(C)=O)C[C@@](O)(C(C)C)[C@H]23)cc1 | > 100 | 62.2 | 83.5 | > 100 | 42.9 | > 100 | 32.9 | 
COc1ccc(C(=O)O[C@H]2CC(C)=C[C@H](OC(C)=O)[C@@]3(C)[C@@H](OC(C)=O)C[C@@](O)(C(C)C)[C@H]23)cc1 | 39.6 | 3.3 | 11.3 | 23.3 | 2.8 | 14.5 | 15 | viability at 50 µM (Jurkat [4]): 36.5%; Activity (Jurkat [5]): 0.1%; Activity (Jurkat [6]): 41.7%; Activity (Jurkat [7]): 27.8%; Activity (Jurkat [8]): 67.4%; Activity (Jurkat [9]): inactive; Activity (Jurkat [10]): Active; IC50 (PBL [11]): 6.6 µM; Activity (Jurkat [12]): 13%; Activity (Jurkat [13]): 5.8%; viability at 50 µM (Jurkat [14]): 4.7%; Activity (Jurkat [15]): inactive; IC50 (PBL [16]): 9.4 µM; Activity (Jurkat [17]): Dose-dependent effect; Activity (Jurkat [18]): 16%
COc1ccc(C(=O)O[C@H]2CC(C)=C[C@H](OC(C)=O)[C@]3(C)[C@@H]2[C@](O)(C(C)C)C[C@@H]3O)cc1 | 70.4 | 9.1 | 14.9 | > 100 | 26.8 | 52.6 | 26.5 | Activity (Jurkat [10]): Active; IC50 (PBL [11]): 30.3 µM; Activity (Jurkat [15]): inactive; IC50 (PBL [16]): 33.7 µM; Activity (Jurkat [17]): Dose-dependent effect
COc1ccc(C(=O)O[C@H]2C=C(C)C(=O)C[C@@]3(C)CC[C@@](O)(C(C)C)[C@H]23)cc1 | > 100 | 40.5 | 38.9 | 31.8 | 28.6 | 29.7 | 28.4 | 
C/C=C(/C)C(=O)O[C@H]1CC(C)=C[C@@H](OC(=O)/C(C)=C\C)[C@@]2(C)CC[C@@](O)(C(C)C)[C@H]12 | 26.5 | 7.7 | 2.6 | 2.8 | 1.7 | 4.4 | 2.4 | Activity (Jurkat [19]): Dose-dependent effect; Activity (Jurkat [20]): Dose-dependent effect; IC50 (PBL [11]): 22.6 µM; Activity (Jurkat [21]): Active; Activity (Jurkat [22]): Active; IC50 (PBL [16]): 13.7 µM; Activity (Jurkat [23]): 19%; Activity (Jurkat [24]): Active; Activity (Jurkat [25]): Active
COc1ccc(C(=O)O[C@H]2CC(C)=CC[C@@]3(C)CC[C@@](O)(C(C)C)[C@H]23)cc1 [FERUTIDIN] | 67.8 | 30.5 | 20.1 | 31.9 | 17.6 | > 100 | 18.2 | 
COc1ccc(C(=O)OCC2=CC[C@@]3(C)CC[C@]4(C(C)C)O[C@]34CC2)cc1 | > 100 | > 100 | > 100 | > 100 | 60.9 | > 100 | 84 | 
COc1ccc(C(=O)O[C@H]2CC(C)=C[C@H](O)[C@@]3(C)[C@@H](OC(C)=O)C[C@@](O)(C(C)C)[C@H]23)cc1 | 48.2 | 5.9 | 23 | 79.6 | 34.4 | 52.9 | 18.1 | Activity (Jurkat [19]): Dose-dependent effect; IC50 (PBL [11]): 20.5 µM; Activity (Jurkat [21]): Active; Activity (Jurkat [22]): Active; IC50 (PBL [16]): 27.2 µM; Activity (Jurkat [17]): Dose-dependent effect
COc1ccc(C(=O)OCC2=CC[C@@]3(C)CCC(C(C)C)=C3CC2)cc1 | 67 | 25.6 | 30.7 | > 100 | 44.1 | > 100 | 25.5 | 
CC1=CC[C@]2(C)[C@@H]([C@@H](OC(=O)c3ccc(O)cc3)C1)[C@](O)(C(C)C)C[C@@H]2O | 95 | 40.3 | 3.5 | 83.7 | 33.4 | 56.5 | 22.4 | 
C=C1C[C@H](OC(=O)c2ccc(O)cc2)[C@@H]2[C@](C)(CC[C@@]2(O)C(C)C)C[C@@H]1O | > 100 | 55 | 43.4 | > 100 | 29 | > 100 | 34.7 | 
CC1=C[C@H](OC(=O)c2ccc(O)cc2)[C@@H]2[C@](C)(CC[C@@]2(O)C(C)C)CC1=O | > 100 | 40.5 | 82.5 | 14.5 | 28.2 | 26.1 | 24.4 | 
COc1ccc(C(=O)O[C@@H]2C=C(C)CC[C@]3(O)[C@H](C(C)C)CC(=O)[C@]23C)cc1 [SIOL ANISATE] | > 100 | > 100 | > 100 | > 100 | > 100 | > 100 | 23.9 | 
